In ChEMBL document CHEMBL1135230, “Synthesis of Sordaricin analogues as potent antifungal agents against Candida albicans” (2002):
≈ marks a conversion by molar mass, not a printed value.

What was measured:
Type in all cases: functional
Nakaseomyces glabratus = test: Tested in vitro for the minimum inhibitory concentration (MIC) against Candida glabrata ATCC 90030
Method in brief: (§1)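 Broth MIC determined in RPMI1640 at pH 7.0, incubated at 35 °C; MIC taken as the lowest concentration giving 80% inhibition of fungal growth.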

Candida albicans [1] = test: Tested in vitro for the minimum inhibitory concentration (MIC) against Candida albicans ATCC 24433; method in brief: as §1
Candida albicans [2] = test: Tested in vitro for the minimum inhibitory concentration (MIC) against Candida albicans SANK51486; method in brief: as §1
Candida albicans [3] = test: Tested in vitro for the minimum inhibitory concentration (MIC) against Candida albicans TIMM3164; method in brief: as §1
Candida albicans [4] = test: Tested in vitro for the minimum inhibitory concentration (MIC) against Candida albicans ATCC 64550; method in brief: as §1
Candida tropicalis = test: Tested in vitro for the minimum inhibitory concentration (MIC) against Candida tropicalis ATCC750; method in brief: as §1

| Structure (SMILES) | MIC (Nakaseomyces glabratus) [µg/mL] | MIC (Candida albicans [1]) [µg/mL] | MIC (Candida albicans [2]) [µg/mL] | MIC (Candida albicans [3]) [µg/mL] | MIC (Candida albicans [4]) [µg/mL] | MIC (Candida tropicalis) [µg/mL] |
| --- | --- | --- | --- | --- | --- | --- |
| CC(C)C1=CC2CC3(C=O)[C@@H]4CC[C@@H](C)[C@H]4CC2(CN(C)C2CCCCC2)C13C(=O)O (stereo not given in full) | 8 (≈ 18.7 µM) | 8 (≈ 18.7 µM) | 8 (≈ 18.7 µM) | 16 (≈ 37.4 µM) | 16 (≈ 37.4 µM) | > 16 |
| CC(C)C1=CC2CC3(C=O)[C@@H]4CC[C@@H](C)[C@H]4CC2(C(=O)NC2CCCCC2)C13C(=O)O (stereo not given in full) | 0.5 (≈ 1.17 µM) | > 4 | > 4 | > 4 | > 4 | > 4 |
| CC(C)C1=CC2CC3(C=O)[C@@H]4CC[C@@H](C)[C@H]4CC2(CSC2CCCCC2)C13C(=O)O (stereo not given in full) | 0.031 (≈ 0.072 µM) | 0.031 (≈ 0.072 µM) | ≤ 0.016 | 0.063 (≈ 0.146 µM) | 0.125 (≈ 0.29 µM) | 2 (≈ 4.64 µM) |
| C/C=C/C=C\C(=O)O[C@H]1[C@H](O)[C@H](OCC23C[C@@H]4[C@H](C)CC[C@H]4C4(C=O)CC2C=C(C(C)C)C34C(=O)O)O[C@H](C)[C@H]1OC (stereo not given in full) | > 4 | 0.5 (≈ 0.852 µM) | 0.25 (≈ 0.426 µM) | 0.5 (≈ 0.852 µM) | 0.5 (≈ 0.852 µM) | 0.5 (≈ 0.852 µM) |
| CC(C)C1=CC2CC3(C=O)[C@@H]4CC[C@@H](C)[C@H]4CC2(CON=C2CCCCC2)C13C(=O)O (stereo not given in full) | 0.063 (≈ 0.147 µM) | 0.031 (≈ 0.0725 µM) | 0.031 (≈ 0.0725 µM) | 0.063 (≈ 0.147 µM) | 0.063 (≈ 0.147 µM) | 1 (≈ 2.34 µM) |
| CC(C)C1=CC2CC3(C=O)[C@@H]4CC[C@@H](C)[C@H]4CC2(COC2CCCCC2)C13C(=O)O (stereo not given in full) | ≤ 0.063 | 0.125 (≈ 0.302 µM) | ≤ 0.063 | 0.25 (≈ 0.603 µM) | 0.25 (≈ 0.603 µM) | 2 (≈ 4.82 µM) |
| CC(C)C1=CC2CC3(C=O)[C@@H]4CC[C@@H](C)[C@H]4CC2(/C=N/OC2CCCCC2)C13C(=O)O (stereo not given in full) | 0.125 (≈ 0.292 µM) | 0.031 (≈ 0.0725 µM) | 0.031 (≈ 0.0725 µM) | 0.063 (≈ 0.147 µM) | 0.063 (≈ 0.147 µM) | 1 (≈ 2.34 µM) |
| CC(C)C1=CC2CC3(C=O)[C@@H]4CC[C@@H](C)[C@H]4CC2(C(=O)OC2CCCCC2)C13C(=O)O (stereo not given in full) | 0.5 (≈ 1.17 µM) | ≤ 0.125 | ≤ 0.125 | 0.25 (≈ 0.583 µM) | 0.5 (≈ 1.17 µM) | 4 (≈ 9.33 µM) |
| OC(Cn1cncn1)(Cn1cncn1)c1ccc(F)cc1F [FLUCONAZOLE] | > 4 | 0.5 (≈ 1.63 µM) | 0.25 (≈ 0.816 µM) | > 4 | > 4 | 0.5 (≈ 1.63 µM) |
| CCC(C)n1ncn(-c2ccc(N3CCN(c4ccc(OC[C@H]5CO[C@](Cn6cncn6)(c6ccc(Cl)cc6Cl)O5)cc4)CC3)cc2)c1=O (stereo not given in full) [ITRACONAZOLE] | 1 (≈ 1.42 µM) | 0.125 (≈ 0.177 µM) | 0.031 (≈ 0.0439 µM) | 0.25 (≈ 0.354 µM) | 1 (≈ 1.42 µM) | 0.5 (≈ 0.709 µM) |
